# High-throughput results: PubChem BioAssay, several laboratories
# Compounds with a hit are over-represented: about 2% of the library has one in this group of screens.
# 14-3-3 Bad inh: disrupts binding of bovine 14-3-3 zeta to phospho-Bad peptide | AID 781 | TR-FRET 14-3-3zeta/Dy647-pBad peptide displacement, 1 h | P63103 | actives 0.71% (n = 220,000) | inhibition, % at 21.7 µM;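 active = inhibition above about 70%, limit read from the data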;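 note: 0% = full 14-3-3 plus peptide FRET controls and 100% = background without 14-3-3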
# Diaphorase act: diaphorase activation or chemical reduction counter-screen | Diaphorase/resazurin coupled assay, resorufin fluorescence, 16 min; stronger effect = higher value; 1 = vehicle wells, 0 = NADH-free wells | activation factor at 20 µM | actives 0.005% (n = 190,000) | AID 1229;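 active = diaphorase activity raised at least twofold by the compound at 20 µM; inactive = activation factor below 2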
#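 Material: Clostridium kluyveri diaphorase, purified enzyme; Quantity: enzyme 0.07 U/mL final; Medium: HEPES pH 7.4 buffer with MgCl2 and Tween 20; Dosing: single compound dose of 20 µM, 1% DMSO final; Schedule: 16 min reaction at room temperature; Measured by: red resorufin fluorescence at 544/590 nm excitation/emission.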
# p47phox inh: blocks human p47phox regulatory protein of NADPH oxidases. P14598. p47phox/p22phox peptide binding, fluorescence polarization, 2 h. inhibition, % at 24.7 µM. actives 0.53% (n = 220,000);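 note: 0% = p47phox with labelled peptide and 100% = labelled peptide alone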
# Hck-Nef inh: blocks Nef-activated human Hck kinase; P08631; Recombinant Hck-YEEI plus Nef, Z-Lyte FRET kinase assay; inhibition, % at 20 µM; actives 0.68% (n = 220,000); AID 463187;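 active = Hck-Nef kinase inhibition above about 50%, limit read from the data; inactive = inhibition below that limit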;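 note: 0% = DMSO with Hck plus Nef and 100% = Hck alone without Nef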
# Target sequence (P08631 whole entry, looked up): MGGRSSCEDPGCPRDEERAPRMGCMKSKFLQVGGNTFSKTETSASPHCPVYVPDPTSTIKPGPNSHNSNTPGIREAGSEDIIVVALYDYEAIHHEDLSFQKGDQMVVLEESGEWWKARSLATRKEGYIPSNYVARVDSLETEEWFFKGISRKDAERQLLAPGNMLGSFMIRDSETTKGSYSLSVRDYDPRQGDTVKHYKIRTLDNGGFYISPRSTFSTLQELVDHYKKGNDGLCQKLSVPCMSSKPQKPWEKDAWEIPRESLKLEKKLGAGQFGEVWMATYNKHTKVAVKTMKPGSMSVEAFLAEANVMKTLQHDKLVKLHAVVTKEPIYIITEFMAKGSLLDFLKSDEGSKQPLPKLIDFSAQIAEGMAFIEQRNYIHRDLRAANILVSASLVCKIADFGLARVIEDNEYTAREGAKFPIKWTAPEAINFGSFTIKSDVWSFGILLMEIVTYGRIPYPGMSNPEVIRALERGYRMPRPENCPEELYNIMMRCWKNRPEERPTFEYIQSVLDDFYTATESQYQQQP
# eIF4E-4G inh: eIF4E/eIF4G interaction inhibition in translation initiation | TR-FRET eIF4E-eIF4GI(517-606) binding, 2 h | inhibition, % at 21.7 µM | AID 782 | actives 0.37% (n = 220,000);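 note: 0% = full FRET control wells and 100% = background wells lacking eIF4GI fragment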
# * hit, by the source's call; x = no result given.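 Rule for the calls, unless noted: active = inhibition above about 30% (limit read from the data); inactive = the rest.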
SMILES,14-3-3 Bad inh,Diaphorase act,p47phox inh,Hck-Nef inh,eIF4E-4G inh
O=C(CSc1nc2ccccc2n1CC(=O)NCc1ccccc1)NCc1ccco1,-9,0.9,-11,1,7
CC(C)C(O)(C#CCN1CCCCC1)c1ccccc1 (configuration not stated),80*,0.9,-5,2,-12
COC(=O)c1cccc(Cn2nnc3ccccc3c2=O)c1,14,0.9,114*,1,2
COc1ccc(Nc2nc(C)c3ccccc3n2)cc1,93*,0.9,1,1,12
CCCn1nnnc1NCc1c(F)cccc1Cl,-3,0.9,-7,21,0
C/C=C/c1ccc(OCCOc2cc(C=O)ccc2OC)c(OC)c1,7,0.9,-11,-1,8
O=C(c1ccccc1)c1coc2ccc(O)c(Cl)c12,92*,1,-5,1,-13
COC(=O)Cc1c(C)c2ccc(OC(=O)c3ccccc3)cc2oc1=O,12,0.9,-2,56*,2
Cc1ccc(P(=O)(O)c2ccc(C)cc2)cc1,x,0.9,65*,4,x
CCC(c1nnnn1C1CCCC1)N1CCN(c2ccccc2F)CC1 (configuration not stated),9,1,-13,0,-1
O=C(Nc1ccc2oc(-c3ccc(Cl)c(Cl)c3)nc2c1)c1ncn[nH]1,75*,1.1,-9,26,-34
COc1ccc(-c2ccc(-c3nnn(CC(=O)N4CCOCC4)n3)cc2)cc1,44,0.9,-12,0,-7
CCCCC(CC)C(=O)Oc1ccc(O)c(C(C)(C)C)c1 (configuration not stated),21,0.8,1,25,1
Cc1nc2c(c(N3CCOCC3)n1)OCC(=O)N2,74*,0.9,8,-3,2
Cc1cc(C)cc(Nc2nc(-c3ccc(S(=O)(=O)N4CCCC4)cc3)cs2)c1,0,0.8,-18,5,15
Cc1nc(Nc2ccc3c(c2)OCCO3)c2oc3ccccc3c2n1,73*,0.8,-27,-24,-4
Cc1cc(NCc2ccccn2)ccc1Br,79*,0.8,-11,1,5
O=C(CCNC(=O)Cn1ccc2ccccc2c1=O)NCc1ccc(F)cc1Cl,-1,0.9,-5,-23,-3
CCOc1cccc2c1OC1(C)CC2NC(=O)N1Cc1ccccc1 (configuration not stated),1,0.9,60*,15,-2
O=C(O)CC(NC(=O)CCC1CCCCC1)c1cc([N+](=O)[O-])ccc1Cl (configuration not stated),-7,1,-6,-2,1
CC(=O)Nc1ccc(S(=O)(=O)Nc2nc3ccccc3nc2Nc2cccc(S(N)(=O)=O)c2)cc1,1,x,-13,7,1
O=C(Nc1ccc(O)c(-c2nc3ccccc3s2)c1)c1cccs1,-20,1,-15,0,24
COc1ccc2[nH]c(=O)cc(C(=O)O)c2c1,26,0.8,3,23,6
COc1ccc(/C=C(/C#N)C(=O)Nc2cc(C)ccc2C)cc1C(=O)O,5,1.1,163*,0,3
CCCCCc1ccc(OCCOCCn2c[n+](C)c3ccccc32)c(CCCCC)c1,91*,2*,75*,40,21
SMILES,14-3-3 Bad inh,Diaphorase act,p47phox inh,Hck-Nef inh,eIF4E-4G inh
COc1ccc(C(C)=O)cc1COC(=O)CNC(=O)c1ccc(Cl)cc1,11,1,194*,-1,-1
CSc1ccc(NC(=O)Nc2ccc(C(=O)NCC(=O)O)cc2)cc1,-11,x,-22,-11,17
CC1CCCN(C(=O)C2CCN(CCCc3ccccc3)CC2)C1 (configuration not stated),20,1,0,-4,0
FC(F)Sc1nc2ccccc2[nH]1,0,x,-5,12,1
CC12CCC(C(=O)N/N=C/c3ccc(O)cc3O)(OC1=O)C2(C)C (configuration not stated),-21,x,-5,20,-1
CCOC(=O)c1c(CN2CCCCC2)oc2ccc(OC)cc12,35,0.9,-10,-2,6
CC(=O)c1ccc(-n2c(=O)[nH]c(=O)c3c(N)c(C(=O)c4ccc(Cl)cc4)sc32)cc1,-1,x,-17,29,-2
CSc1nc(N2CCN(CCO)CC2)c2sc3nc(-c4ccco4)c4c(c3c2n1)CCC4,x,0.9,x,x,x
